ChEMBL document CHEMBL1157613, “Salicylic acid based small molecule inhibitor for the oncogenic Src homology-2 domain containing protein tyrosine phosphatase-2 (SHP2)” (J Med Chem, 2010)
Active and inactive are the calls of the source. The calls are words filed in the database; no cut-off is given here.

Assays:
Mus musculus [1] = organism: Mus musculus; experiment: Antiproliferative activity against GM-CSF-stimulated C57/BL6 mouse low density BM-MNC expressing SHP2 D61Y mutant assessed as inhibition of hyperproliferation at 10 uM after 16 hrs by [3H]thymidine incorporation assay; format: functional; details: C57Bl/6
Method in brief: (§1)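 Marrow low-density mononuclear cells from C57Bl/6 mice (Ficoll), prestimulated 24 h with SCF, G-CSF, Tpo (100 ng/mL), retrovirally transduced 48 h with wild-type SHP2, D61Y or E76K, EGFP-sorted. Starved 4 h in 0.2% BSA; 5 × 10^4 cells cultured 16 h in GM-CSF 0-1 ng/mL ± 10 μM compound, then pulsed with 1.0 μCi [3H]thymidine for 6-8 h; counts per minute; n = 3.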

Mus musculus [2] = organism: Mus musculus; experiment: Antiproliferative activity against GM-CSF-stimulated C57/BL6 mouse low density BM-MNC assessed as inhibition of hyperproliferation at 10 uM after 16 hrs by [3H]thymidine incorporation assay; details: C57Bl/6
[3] = target: Receptor-type tyrosine-protein phosphatase F (Homo sapiens, UniProt P10586); experiment: Inhibition of LAR expressed in Escherichia coli assessed as inhibition of p-nitrophenyl phosphate hydrolysis at pH 7 by spectrophotometry
Receptor-type tyrosine-protein phosphatase F, sequence (P10586 whole entry): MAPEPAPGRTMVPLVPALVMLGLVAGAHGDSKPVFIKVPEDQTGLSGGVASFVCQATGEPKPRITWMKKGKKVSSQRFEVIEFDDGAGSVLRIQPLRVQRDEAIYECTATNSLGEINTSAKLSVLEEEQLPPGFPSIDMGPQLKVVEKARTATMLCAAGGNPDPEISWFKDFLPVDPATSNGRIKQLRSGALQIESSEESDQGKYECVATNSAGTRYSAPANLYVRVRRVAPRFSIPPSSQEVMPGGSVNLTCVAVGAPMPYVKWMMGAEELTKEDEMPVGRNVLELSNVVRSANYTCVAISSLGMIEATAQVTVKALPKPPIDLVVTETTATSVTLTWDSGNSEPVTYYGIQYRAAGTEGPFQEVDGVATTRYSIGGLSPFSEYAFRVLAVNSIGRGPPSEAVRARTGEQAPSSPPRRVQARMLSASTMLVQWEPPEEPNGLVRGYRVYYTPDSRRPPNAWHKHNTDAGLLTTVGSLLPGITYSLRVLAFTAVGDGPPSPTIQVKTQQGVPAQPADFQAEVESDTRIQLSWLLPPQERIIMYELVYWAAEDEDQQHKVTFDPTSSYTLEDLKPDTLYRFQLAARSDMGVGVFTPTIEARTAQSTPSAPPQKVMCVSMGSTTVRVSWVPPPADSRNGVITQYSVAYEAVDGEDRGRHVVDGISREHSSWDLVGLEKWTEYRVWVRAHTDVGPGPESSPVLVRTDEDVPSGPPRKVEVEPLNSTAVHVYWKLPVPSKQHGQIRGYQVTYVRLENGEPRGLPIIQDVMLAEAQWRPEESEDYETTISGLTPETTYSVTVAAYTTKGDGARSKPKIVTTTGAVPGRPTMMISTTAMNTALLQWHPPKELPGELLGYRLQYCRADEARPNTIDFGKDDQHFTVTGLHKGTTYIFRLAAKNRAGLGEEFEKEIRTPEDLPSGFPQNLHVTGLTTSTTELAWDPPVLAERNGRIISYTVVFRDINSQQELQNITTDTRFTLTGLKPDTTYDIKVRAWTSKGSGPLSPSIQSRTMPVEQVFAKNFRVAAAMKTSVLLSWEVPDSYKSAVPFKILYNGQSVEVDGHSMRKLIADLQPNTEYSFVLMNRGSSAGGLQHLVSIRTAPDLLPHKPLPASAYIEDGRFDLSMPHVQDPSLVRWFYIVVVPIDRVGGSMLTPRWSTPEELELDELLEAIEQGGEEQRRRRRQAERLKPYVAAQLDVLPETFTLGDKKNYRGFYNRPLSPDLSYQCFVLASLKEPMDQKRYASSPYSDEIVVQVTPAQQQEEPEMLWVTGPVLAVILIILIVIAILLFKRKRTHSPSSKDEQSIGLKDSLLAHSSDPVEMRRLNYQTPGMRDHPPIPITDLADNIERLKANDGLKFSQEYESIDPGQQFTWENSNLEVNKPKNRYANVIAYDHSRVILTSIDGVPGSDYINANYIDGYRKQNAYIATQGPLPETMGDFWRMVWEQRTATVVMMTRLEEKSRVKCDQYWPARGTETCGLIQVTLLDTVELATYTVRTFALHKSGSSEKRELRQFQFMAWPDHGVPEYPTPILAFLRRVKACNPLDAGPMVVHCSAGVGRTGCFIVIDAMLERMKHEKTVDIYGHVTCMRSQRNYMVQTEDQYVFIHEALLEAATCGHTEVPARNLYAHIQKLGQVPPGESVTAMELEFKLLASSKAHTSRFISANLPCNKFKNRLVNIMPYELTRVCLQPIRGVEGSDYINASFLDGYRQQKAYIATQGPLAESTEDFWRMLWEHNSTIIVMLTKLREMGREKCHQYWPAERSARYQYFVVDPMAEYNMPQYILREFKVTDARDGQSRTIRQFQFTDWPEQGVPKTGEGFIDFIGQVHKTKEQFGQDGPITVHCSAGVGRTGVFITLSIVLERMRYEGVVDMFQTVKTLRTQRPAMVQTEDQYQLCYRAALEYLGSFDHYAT

Mus musculus [4] = organism: Mus musculus; experiment: Antiproliferative activity against GM-CSF-stimulated C57/BL6 mouse low density BM-MNC expressing SHP2 E76K mutant assessed as inhibition of hyperproliferation at 10 uM after 16 hrs by [3H]thymidine incorporation assay; format: functional; details: C57Bl/6; method in brief: as §1
[5] = target: Dual specificity protein phosphatase 3 (Homo sapiens, UniProt P51452); experiment: Inhibition of VHR expressed in Escherichia coli assessed as inhibition of p-nitrophenyl phosphate hydrolysis at pH 7 by spectrophotometry
Dual specificity protein phosphatase 3, sequence (P51452 whole entry): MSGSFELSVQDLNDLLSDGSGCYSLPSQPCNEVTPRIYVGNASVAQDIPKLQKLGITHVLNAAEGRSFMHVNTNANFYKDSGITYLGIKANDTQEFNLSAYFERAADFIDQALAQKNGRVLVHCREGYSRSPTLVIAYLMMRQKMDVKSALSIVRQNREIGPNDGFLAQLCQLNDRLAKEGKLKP

[6] = target: Receptor-type tyrosine-protein phosphatase alpha (Homo sapiens, UniProt P18433); experiment: Inhibition of PTPalpha expressed in Escherichia coli assessed as inhibition of p-nitrophenyl phosphate hydrolysis at pH 7 by spectrophotometry
Receptor-type tyrosine-protein phosphatase alpha, sequence (P18433 whole entry): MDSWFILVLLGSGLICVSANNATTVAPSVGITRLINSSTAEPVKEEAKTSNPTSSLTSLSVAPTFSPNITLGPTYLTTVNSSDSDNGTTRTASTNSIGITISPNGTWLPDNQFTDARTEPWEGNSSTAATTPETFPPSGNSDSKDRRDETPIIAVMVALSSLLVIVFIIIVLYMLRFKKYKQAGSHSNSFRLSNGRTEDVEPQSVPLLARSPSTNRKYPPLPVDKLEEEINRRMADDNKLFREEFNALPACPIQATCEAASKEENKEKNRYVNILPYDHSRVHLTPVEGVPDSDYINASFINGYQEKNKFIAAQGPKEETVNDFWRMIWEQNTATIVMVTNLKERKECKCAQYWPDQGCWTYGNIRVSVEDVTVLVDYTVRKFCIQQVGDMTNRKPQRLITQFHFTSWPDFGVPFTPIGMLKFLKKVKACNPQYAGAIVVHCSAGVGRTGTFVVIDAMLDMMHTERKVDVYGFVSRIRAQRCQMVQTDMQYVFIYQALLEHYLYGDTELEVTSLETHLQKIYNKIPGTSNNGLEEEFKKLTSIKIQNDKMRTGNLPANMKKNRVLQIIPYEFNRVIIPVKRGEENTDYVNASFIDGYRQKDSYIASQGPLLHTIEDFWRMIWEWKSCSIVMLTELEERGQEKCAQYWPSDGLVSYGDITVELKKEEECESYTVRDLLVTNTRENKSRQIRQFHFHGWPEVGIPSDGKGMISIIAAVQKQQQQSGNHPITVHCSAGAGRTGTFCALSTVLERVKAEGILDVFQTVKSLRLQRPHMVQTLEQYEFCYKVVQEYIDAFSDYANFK

[7] = target: T1, Dual specificity protein phosphatase CDC14A (Homo sapiens, UniProt Q9UNH5); experiment: Inhibition of Cdc14A expressed in Escherichia coli assessed as inhibition of p-nitrophenyl phosphate hydrolysis at pH 7 by spectrophotometry
T1 sequence (Q9UNH5 whole entry): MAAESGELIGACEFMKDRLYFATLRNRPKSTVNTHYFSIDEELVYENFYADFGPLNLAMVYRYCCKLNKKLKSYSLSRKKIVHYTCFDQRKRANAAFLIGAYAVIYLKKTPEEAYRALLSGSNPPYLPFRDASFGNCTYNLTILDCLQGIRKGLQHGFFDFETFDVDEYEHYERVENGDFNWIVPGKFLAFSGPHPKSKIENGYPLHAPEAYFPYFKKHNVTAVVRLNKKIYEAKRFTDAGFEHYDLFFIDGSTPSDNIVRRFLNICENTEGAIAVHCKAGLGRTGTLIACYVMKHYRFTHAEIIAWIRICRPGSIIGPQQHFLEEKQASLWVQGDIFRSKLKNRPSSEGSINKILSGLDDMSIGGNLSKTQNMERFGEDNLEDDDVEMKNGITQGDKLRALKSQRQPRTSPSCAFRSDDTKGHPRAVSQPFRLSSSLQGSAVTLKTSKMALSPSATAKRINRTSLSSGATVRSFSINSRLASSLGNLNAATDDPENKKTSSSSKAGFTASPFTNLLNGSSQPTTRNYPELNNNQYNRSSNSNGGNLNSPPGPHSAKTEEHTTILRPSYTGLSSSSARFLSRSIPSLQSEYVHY

IC50 [3]: > 50 µM
IC50 [5]: > 50 µM
IC50 [6]: > 50 µM
IC50 [7]: > 50 µM
Structure (SMILES): Cn1c(-c2ccccc2)c(-c2cn(CCC(=O)Nc3ccc(-c4ccccc4)cc3)nn2)c2cc(C(=O)O)c(O)cc21
Activity (Mus musculus [1]): Active
Activity (Mus musculus [2]): Active
Activity (Mus musculus [4]): Active
